MC4R barr agon: agonists of human melanocortin 4 receptor (MC4R) beta-arrestin; activation, % at 8.9 µM; 360,000 tested, 0.98% active; U2OS MC4R beta-arrestin complementation, luminescence; percent of melanotan II response, DMSO zero; P32245;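 active means activation above a per-plate cutoff, the mean activation of sample wells on that plate plus 3 SD, cut at about 8% in these data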
Target sequence (P32245 whole entry, looked up): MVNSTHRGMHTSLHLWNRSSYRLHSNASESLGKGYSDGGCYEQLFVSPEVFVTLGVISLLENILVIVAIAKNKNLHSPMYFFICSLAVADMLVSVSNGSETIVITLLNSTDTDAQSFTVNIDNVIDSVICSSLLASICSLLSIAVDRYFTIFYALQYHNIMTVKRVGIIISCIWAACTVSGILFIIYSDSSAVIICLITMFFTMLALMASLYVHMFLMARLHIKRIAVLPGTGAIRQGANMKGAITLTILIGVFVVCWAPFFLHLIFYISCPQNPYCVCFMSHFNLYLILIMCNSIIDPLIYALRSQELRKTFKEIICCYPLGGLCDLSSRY
SMARCA2 act: SMARCA2 function activation, primary screen. MG213 cells, MMTV-luciferase reporter, dexamethasone, overnight. activation, % at 9.1 µM. 370,000 tested, 1% active. AID 652017; in the data active means activation above about 7.8%;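 further: 0% = vehicle wells and 100% = reference activator wells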
CFTR F508del cor: CFTR F508del correction in bronchial cells; CFBE cells, YFP halide quenching; stimulated with forskolin plus potentiator P3; % fluorescence drop versus neutral controls; activity (quench increase), % at 7.58 µM; 350,000 tested, 0.36% active; AID 720511;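 active means mean added fluorescence quench of at least 8% versus neutral control, with both replicates also reaching 8%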;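 further: cells transiently co-express mutant CFTR-F508del with the halide-sensitive YFP; corrector assay measuring rescue of mutant channel to the surface after 24 h compound exposure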
MC4R antag cAMP: blocks human MC4R cAMP signaling | MC4R-expressing cells, MTII-stimulated cAMP, LANCE TR-FRET | inhibition, % at 6.5 µM | 360,000 tested, 0.48% active | AID 540295;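 active means inhibition above its plate's cutoff, the mean of tested wells on that plate plus 3 SD, cut at about 29% in these data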;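 further: 0% = Melanotan II alone and 100% = Melanotan II plus saturating MCL0020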
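system = U2OS cells with stable human MC4R expression | also added = Melanotan II challenge after compound preincubation | dosing = one concentration, 6.5 µM nominal | incubation = compound 30 min, challenge 1 h, detection 1 h | measured by = TR-FRET with Eu-cAMP and labeled anti-cAMP, 671 nm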
MC4R barr conf: human MC4R beta-arrestin agonism confirmation; activation, % at 8.9 µM; AID 602192; shares compounds with MC4R barr agon; 2,400 tested, 31% active; U2OS MC4R beta-arrestin recruitment, luminescence; scaled DMSO 0%, Melanotan II 100%;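 active means mean activation across replicates above the hit cutoff set in the earlier primary screen, cut at about 8% in these data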
MOR DOR agonist: activates mu-delta opioid heterodimer, MC4R agonist counter-screen. shares compounds with MC4R barr agon. U2OS PathHunter beta-arrestin, beta-gal luminescence; percent of deltorphin B response, DMSO zero. activation, % at 9.2 µM. 2,400 tested, 5.8% active;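 active means mean activation across replicates exceeds the hit threshold derived in the earlier primary screen, cut at about 18% in these data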;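 further: 100% = deltorphin B at 0.9 µM final and 0% = DMSO alone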
An asterisk follows results filed as active; . = no result given. Rows were chosen to be rich in hits. Some 2.1% of all compounds tested hit in one or more screens of this group.

SMILES	MC4R barr agon	SMARCA2 act	CFTR F508del cor	MC4R antag cAMP	MC4R barr conf	MOR DOR agonist
CN(c1cccc(NC(=O)Nc2cccc(Cl)c2)c1)S(C)(=O)=O	0	2	.	1	.	.
O=C(CCCCCn1c(=S)[nH]c2ccc(N3CCOCC3)cc2c1=O)NCc1cccc(Cl)c1	9.8*	-1	-2	12	2	3
COc1cc(/C=N/NC(=O)c2ccccn2)ccc1OC(=O)c1ccccc1Br	12*	4	2	-2	5	1
C[C@H](O)C#Cc1ccc2c(c1)O[C@@H](CN(C)Cc1ccc(-c3ccccc3)cc1)[C@@H](C)CN([C@H](C)CO)S2(=O)=O	.	.	2	.	.	.
Cc1ccc(C(C)C)c(OCc2nnc(SCC(=O)Nc3ncc(C)s3)n2C)c1	13*	-1	.	-2	6	7
CSc1ccc(CN2CCc3c([nH]c4ccccc34)C2)cc1	11*	-1	2	1	3	8
C[C@@H]1CCCCO[C@@H](CN(C)C(=O)C2CCCCC2)[C@@H](C)CN([C@@H](C)CO)C(=O)c2cc(NC(=O)CCCN(C)C)ccc2O1	.	.	-2	.	.	.
COc1ccccc1CC(=O)Nc1ccc(-c2noc(COc3ccc(Br)cc3)n2)cc1	26*	-1	.	9	8	19*
O=C(Nc1nc(-c2ccc(F)c(F)c2)cs1)Nc1ccc(F)cc1F	10*	-1	-10	-1	7	4
Cc1ccc(NC(=O)N2CCCCCC2)cc1	-3	2	0	1	.	.
CSc1ccccc1OCc1cc(C(=O)N2CCN(c3ncccn3)CC2)no1	-2	0	-3	-1	.	.
CC(C)c1ccc(/C=C/C(=O)Nc2nc3ccc([N+](=O)[O-])cc3s2)cc1	22*	-3	.	2	5	4
C[C@H](CO)N1C[C@H](C)[C@H](CN(C)C(=O)Nc2cccc3ccccc23)OCCCC[C@H](C)Oc2ccc(NC(=O)Cc3ccccc3)cc2C1=O	.	.	-4	.	.	.
Cc1nnn(-c2nonc2N)c1C(=O)N/N=C/c1ccccc1O	10*	-4	.	7	1	4
Cc1ccc(NC(=O)COC(=O)c2ccccc2Nc2ccccc2)cc1	13*	-3	.	-6	3	5
Cc1ccc(NC(=O)CSc2ccccc2NC(=O)c2ccccc2)cc1Cl	13*	0	.	12	8	24*
CCOC(=O)c1[nH]c(C)c(C(=O)OCc2ccccc2F)c1C	26*	2	1	-14	3	7
Clc1ccc(Cl)c(-c2nn3c(COc4ccccc4)nnc3s2)c1	17*	-2	.	12	11*	4
CS(=O)(=O)c1ccc(-c2cc(NC=O)c3ncc(-c4ccc(F)cc4)n3c2)cc1	11*	-2	2	-2	6	3
CCSc1ccc(-c2nn(-c3ccccc3)cc2/C=C(/C#N)C(=O)NCCCOC)cc1	22*	-3	.	-19	40*	19*
COc1ccc(-c2cnc3c(NC(C)=O)cc(-c4ccccc4OC)cn23)cc1OC	22*	-1	4	-28	25*	2
O=C(COC(=O)CCC1CCCC1)Nc1ccccc1Br	6	2	-5	3	.	.
CC(C)[C@H](NS(=O)(=O)c1ccccc1)C(=O)OCC(=O)Nc1ccccc1Sc1ccccc1	2	-3	.	10	.	.
Cc1ccc(OCC(=O)NC(=S)Nc2cccc(NC(=O)c3ccccc3)c2)cc1	15*	-4	.	-7	17*	7
N#C/C(=C\c1ccc([N+](=O)[O-])o1)c1nc2ccccc2[nH]1	.	3	.	.	.	.
SMILES	MC4R barr agon	SMARCA2 act	CFTR F508del cor	MC4R antag cAMP	MC4R barr conf	MOR DOR agonist
C[C@H](O)C#Cc1cnc2c(c1)C(=O)N([C@@H](C)CO)C[C@H](C)[C@H](CN(C)C(=O)c1ccc(F)cc1)O2	.	.	-1	.	.	.
O=C(NCC[C@@H]1CC[C@@H](NS(=O)(=O)Cc2ccccc2)[C@@H](CO)O1)C1CCOCC1	.	.	1	.	.	.
COc1ccc(NC(=O)c2cc(-c3ccccn3)nc3c(C)cc(C)cc23)c(C)c1	12*	-2	-4	20	3	3
COC(=O)c1c(NC(C)=O)sc2c1CCN(Cc1ccccc1)C2	2	-1	-2	12	.	.
COc1ccc(C#Cc2ccc3c(c2)O[C@H](CN(C)C(=O)c2ccccn2)[C@@H](C)CN([C@H](C)CO)S3(=O)=O)cc1	.	.	3	.	.	.
O=C(NCC(c1cccs1)N1CCOCC1)c1ccc(Cl)c(S(=O)(=O)N2CCOCC2)c1 (configuration not stated)	2	-2	2	4	.	.
